Source: ChEMBL document CHEMBL4261575, “Structure-guided approach identifies a novel class of HIV-1 ribonuclease H inhibitors: binding mode insights through magnesium complexation and site-directed mutagenesis studies” (Medchemcomm, 2018)
Activity calls are given as the source filed them. The rule behind the calls is not given here.

Assays:
[1] = target: Human immunodeficiency virus type 1 reverse transcriptase (Human immunodeficiency virus 1) (UniProt Q72547); assay: Inhibition of HIV1 reverse transcriptase RNase H activity using 18-nucleotide 3'-fluorescein-labeled RNA/5'-[…]-labeled DNA hybrid as substrate assessed as remaining activity at 100 uM after 1 hr by fluorescence assay relative to control
How it was run: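 Wild-type RT (20 ng) RNase H reaction in Tris-HCl pH 7.8 buffer with 6 mM MgCl2, 1 mM DTT and 80 mM KCl. Substrate was 0.25 μM fluorescein/dabcyl RNA/DNA hybrid, with compound at 100 μM. Incubation 1 h at 37 °C, EDTA stop, fluorescence at 490/528 nm. Activity is given as percentage of control.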

[2] = target: Human immunodeficiency virus type 1 reverse transcriptase (Human immunodeficiency virus 1, UniProt Q72547); assay: Inhibition of HIV1 reverse transcriptase RNase H activity using 18-nucleotide 3'-fluorescein-labeled RNA/5'-[…]-labeled DNA hybrid as substrate after 1 hr by fluorescence assay
How it was run: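 Polymerase-independent RNase H assay with 20 ng wild-type RT in 50 mM Tris-HCl pH 7.8, 6 mM MgCl2, 1 mM DTT and 80 mM KCl. Substrate was 0.25 μM RNA/DNA hybrid with a fluorescein-labelled RNA and a dabcyl-labelled DNA. Inhibitor was diluted in water over increasing concentrations. Incubation 1 h at 37 °C, stopped with EDTA, read at 490/528 nm. IC50 was averaged over three independent experiments.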

[3] = Binding affinity to Mg2+ at 3 x 10^-5 M to 8 x 10^-5 M by UV-Vis spectrophotometric method
How it was run: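 UV-vis spectrophotometric titration of the compound in absolute ethanol with MgCl2, read in a quartz cuvette with a 1 cm path. MgCl2 was diluted in absolute ethanol to 13 stock solutions spanning 4 10–5 to 0.2 M (stock concentrations). Spectra were recorded across increasing Mg2+ levels, and isosbestic points were used to judge complexation equilibria. Each experiment was done in triplicate.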

[4] = target: Human immunodeficiency virus type 1 reverse transcriptase (Human immunodeficiency virus 1, UniProt Q72547, A502F); assay: Inhibition of HIV1 group M subtype B reverse transcriptase p66 A502F mutant RNase H activity using 18-nucleotide 3'-fluorescein-labeled RNA/5'-[…]-labeled DNA hybrid as substrate after 1 hr by fluorescence assay; parameters: species or system HIV-1 group M
How it was run: (§1)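 Mutations were introduced into the p66 subunit of subtype B RT. Enzyme amounts were set within the linear range: R448A 37.5 ng, N474A 62.5 ng, A502F 100 ng, R557A 75 ng. Buffer was 50 mM Tris-HCl pH 7.8, 6 mM MgCl2, 1 mM DTT, 80 mM KCl, with 0.25 μM fluorescein/dabcyl hybrid and water-diluted inhibitor. Incubation 1 h at 37 °C, EDTA stop, read at 490/528 nm.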

[5] = Selectivity ratio of IC50 for HIV1 group M subtype B reverse transcriptase p66 A502F mutant RNase H activity to IC50 for HIV1 reverse transcriptase RNase H activity
[6] = Selectivity ratio of IC50 for HIV1 group M subtype B reverse transcriptase p66 R448A mutant RNase H activity to IC50 for HIV1 reverse transcriptase RNase H activity
[7] = target: Human immunodeficiency virus type 1 reverse transcriptase (Human immunodeficiency virus 1, UniProt Q72547, R557A); assay: Inhibition of HIV1 group M subtype B reverse transcriptase p66 R557A mutant RNase H activity using 18-nucleotide 3'-fluorescein-labeled RNA/5'-[…]-labeled DNA hybrid as substrate after 1 hr by fluorescence assay; parameters: species or system HIV-1 group M; how it was run: as §1
[8] = target: Human immunodeficiency virus type 1 reverse transcriptase (Human immunodeficiency virus 1, UniProt Q72547, N474A); assay: Inhibition of HIV1 group M subtype B reverse transcriptase p66 N474A mutant RNase H activity using 18-nucleotide 3'-fluorescein-labeled RNA/5'-[…]-labeled DNA hybrid as substrate after 1 hr by fluorescence assay; parameters: species or system HIV-1 group M; how it was run: as §1
[9] = Selectivity ratio of IC50 for HIV1 group M subtype B reverse transcriptase p66 N474A mutant RNase H activity to IC50 for HIV1 reverse transcriptase RNase H activity
[10] = Selectivity ratio of IC50 for HIV1 group M subtype B reverse transcriptase p66 R557A mutant RNase H activity to IC50 for HIV1 reverse transcriptase RNase H activity
[11] = target: Human immunodeficiency virus type 1 reverse transcriptase (Human immunodeficiency virus 1, UniProt Q72547, R448A); assay: Inhibition of HIV1 group M subtype B reverse transcriptase p66 R448A mutant RNase H activity using 18-nucleotide 3'-fluorescein-labeled RNA/5'-[…]-labeled DNA hybrid as substrate after 1 hr by fluorescence assay; parameters: species or system HIV-1 group M; how it was run: as §1
[12] = tested on: Human immunodeficiency virus 1; assay: Antiviral activity against HIV1 assessed as inhibition of viral replication at 40 uM by cell-based assay; type: functional, organism-based
[13] = (§2) Binding affinity to Mg2+ assessed as hyperchromic effect at 3 x 10^-5 M to 8 x 10^-5 M by UV-Vis spectrophotometric method
How it was run: (§3)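 UV-vis titration with MgCl2 in a 1 cm quartz cuvette. MgCl2 was diluted in absolute ethanol to 13 stock solutions spanning 4 10–5 to 0.2 M. Spectra were followed for absorbance changes and isosbestic points. Each experiment was done in triplicate.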

[14] = as §2; how it was run: as §3; remark: listed apart in the source

| Structure (SMILES) | Activity [1] [%] | IC50 [2] [µM] | further results |
| --- | --- | --- | --- |
| CCCCC(CC)CN1C(=O)C(O)=C(C(C)=O)C1c1ccco1 (configuration not stated) | 77.5 | > 100 |  |
| CCOc1cc(/C=C2\NC(=O)NC2=O)c(Cl)cc1OC | 70 | > 100 |  |
| C[S+]([O-])CCC(NS(=O)(=O)c1ccccc1)C(=O)O (configuration not stated) | 86 | > 100 |  |
| COc1cc(/C=N/NC(=O)COc2cccc(C)c2)c(O)c([N+](=O)[O-])c1 | 59.4 | > 100 |  |
| Cc1cc(/C=C2\NC(=O)NC2=O)c(C)n1-c1ccc(OCc2ccc(Cl)cc2Cl)cc1 |  | 8.73 | Activity [3]: inactive |
| O=C(OCCOCn1cc(Br)c(=O)[nH]c1=O)c1ccccc1 | 69.1 | > 100 |  |
| Cc1cc(/C=C2\SC(=N)NC2=O)c(C)n1-c1ccc(Cl)cc1 |  | 16.1 | Activity [3]: inactive |
| CCc1nnc(NC(=O)C(=O)NCCOC(=O)c2ccccc2)s1 | 77.9 | > 100 |  |
| NNC(=O)c1cccc(Cn2cc(Br)c([N+](=O)[O-])n2)c1 | 94.6 | > 100 |  |
| O=C(N/N=C\c1cc([N+](=O)[O-])c(O)cc1O)c1ccccc1O |  | 49.9 |  |
| COc1ccccc1/C=C/CN1CCNC(=O)C1CC(=O)O (configuration not stated) | 83.7 | > 100 |  |
| CC(=O)c1cc2c(cc1NC(=O)CCC(=O)O)OCO2 | 89.5 | > 100 |  |
| CC1=C(C(=O)O)N2C(=O)C(NC(=O)c3ccn(C)n3)C2SC1 (configuration not stated) | 80 | > 100 |  |
| Cc1nc(N)sc1C(=O)N/N=C\c1ccc(O)c([N+](=O)[O-])c1 | 55 | > 100 |  |
| CC(C)c1ccc(O)c(=O)c(O)c1 [BETA-THUJAPLICINOL] |  |  | IC50 [4]: 0.17 µM; Ratio IC50 [5]: 0.85; Ratio IC50 [6]: 0.7; IC50 [7]: 0.21 µM; IC50 [8]: 0.1 µM; Ratio IC50 [9]: 0.5; Ratio IC50 [10]: 1.05; IC50 [11]: 0.14 µM |
| CCOC(=O)C12CC(OC3CCCCC3)C1(c1ccccc1)NC(=O)C2=O (configuration not stated) | 80.4 | > 100 |  |
| Cc1cccc(OCC(=O)NC(Cc2ccccc2)C(=O)O)c1 (configuration not stated) | 87.2 | > 100 |  |
| COc1cccc(/C=C2\NC(=O)NC2=O)c1-c1ccc(OC(=O)Nc2ccccc2)cc1 |  | 28.1 |  |
| CCOc1ccc(/C=C2\SC(=O)NC2=O)cc1OCc1ccc(Cl)c(Cl)c1 |  | 5.17 | inhibition [12]: inactive; IC50 [4]: 26.7 µM; Ratio IC50 [5]: 5.3; Ratio IC50 [6]: 1.4; IC50 [7]: 12.5 µM; Activity [3]: inactive; IC50 [8]: > 300 µM; Ratio IC50 [9]: > 59; Ratio IC50 [10]: 2.5; IC50 [11]: 7.01 µM |
| CCCc1cc2c(cc1/C=C1\NC(=O)NC1=O)OCO2 |  | 91.6 |  |
| O=C(O)COc1ccc(/C=C2\NC(=O)NC2=O)cc1I | 67.5 | > 100 |  |
| Cc1ccc(C2NC(=O)C(O)=C2C(=O)c2cccs2)cc1 (configuration not stated) | 81.8 | > 100 |  |
| CSCCC(NS(=O)(=O)c1ccc2c(c1)NC(=O)C(C)O2)C(=O)O (configuration not stated) | 80.2 | > 100 |  |

| Structure (SMILES) | Activity [1] [%] | IC50 [2] [µM] | further results |
| --- | --- | --- | --- |
| CCOc1cc(/C=C2\SC(=S)N(c3ccccc3)C2=O)cc([N+](=O)[O-])c1O |  | 12.8 | inhibition [12]: inactive; IC50 [4]: 26.3 µM; Ratio IC50 [5]: 2.1; Ratio IC50 [6]: 0.9; IC50 [7]: 18.6 µM; Activity [13]: Active; Activity [3]: Active; IC50 [8]: 146 µM; Ratio IC50 [9]: 11.4; Ratio IC50 [10]: 1.5; Activity [14]: Active; IC50 [11]: 11.3 µM |
| CCN1C(=O)/C(=C/c2ccc(O)c([N+](=O)[O-])c2)SC1=S | 65.5 | > 100 |  |
| Cc1cc(/C=C2\NC(=O)NC2=O)cc(C)c1OCc1cccc([N+](=O)[O-])c1 |  | 17.8 |  |
| O=C(O)CCCC(=O)NC1CCCCCCC1 | 76.3 | > 100 |  |
| CCOc1ccc(/C=C2\NC(=O)NC2=O)c(Cl)c1OC |  | 84.2 |  |
| O=C1Nc2ccccc2/C1=N\NC(=O)c1ccc(O)cc1O |  | 36.4 |  |
| Cc1ccc(C2CC2C(=O)NN)cc1 (configuration not stated) | 83.5 | > 100 |  |
| CCCOC(=O)CNc1n[nH]c(=O)[nH]c1=O | 89.1 | > 100 |  |
| O=C(O)CC1CSc2ccccc2NC1=O (configuration not stated) | 76.5 | > 100 |  |
| O=C(CSc1nc2ccccc2o1)Nc1ncn[nH]1 | 82.7 | > 100 |  |
| O=C1NC(=O)/C(=C/c2ccc(Cl)c(Cl)c2)S1 | 80.5 | > 100 |  |
| CCOc1cccc(/C=C2\SC(=O)NC2=O)c1O | 60 | > 100 |  |
| NNC(=O)C12CC3CC(C1)CC(n1cnc(Cl)n1)(C3)C2 | 73.4 | > 100 |  |
| COc1cc(N2CCCC2)c(OC)cc1/C=C1/NC(=O)NC1=O |  | 9.35 | inhibition [12]: inactive; IC50 [4]: 32.5 µM; Ratio IC50 [5]: 3.5; Ratio IC50 [6]: 1.2; IC50 [7]: 20.5 µM; Activity [3]: Active; IC50 [8]: > 300 µM; Ratio IC50 [9]: > 32; Ratio IC50 [10]: 2.2; IC50 [11]: 11 µM |
| COc1ccccc1NC(=O)C1CCCCC1(C)C(=O)O (configuration not stated) |  | 61.2 |  |
| CC(Oc1ccc(C(C)(C)C)cc1)C(=O)NN (configuration not stated) | 70.4 | > 100 |  |
| COc1cc(NC(=O)C2CC(=O)N=C(N)S2)cc(OC)c1 (configuration not stated) | 74.5 | > 100 |  |
| COC(=O)c1c(-c2cccs2)csc1NC(=O)C1CC=CCC1C(=O)O (configuration not stated) | 93 | > 100 |  |
| CCC(C)Oc1ccc(/C=C2\NC(=O)NC2=O)cc1 (configuration not stated) |  | 52.8 |  |
| O=C(O)C1Sc2[nH]c(=O)sc2C2c3ccccc3OC(=O)C12 (configuration not stated) | 80 | > 100 |  |
| Cc1cc(/C=C2\SC(N)=NC2=O)c(C)n1-c1ccc(F)cc1 |  | 12.3 | Activity [3]: inactive |
| NC(=O)N(CCC(=O)O)c1ccc(Br)cc1 | 84.5 | > 100 |  |
